# Data from PubChem BioAssay.
# A number with no mark means an inactive call. Results filed as inconclusive are left out. The source made the active and inactive calls.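 How the source made its calls, unless noted: active means growth inhibition above 25% in both replicates, a cutoff set 3 SD above the mean; inconclusive means above 25% in only one replicate; inactive means the rest.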
# What was measured:
# [1] = OD615 S. cerevisiae growth inhibition, permissive medium, pilot counter-assay, permissive growth control for S. cerevisiae lifespan shortening project (AID 705); details: OD615, 24 h, at 10 µM, stronger effect = higher value
# Procedure, shortened: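 assay system = Saccharomyces cerevisiae strain carrying genetically modified DeaD replicative-lifespan system | technique = absorbance (optical density) at 615 nm | buffer or medium = permissive raffinose/galactose medium | timing = cells pre-grown 4 h, then 24 h compound exposure, 30 °C humidified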
# [2] = Restrictive medium S. cerevisiae growth inhibition, OD615, pilot screen of yeast lifespan reduction project, restrictive growth control (AID 706;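 active means growth inhibition above a set limit, 3 SD over mean compound inhibition, in both replicates, cut at about 43% in these data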;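 further: modified DeaD lifespan yeast strain shifted to restrictive glucose medium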); details: OD615, 48 h, at 10 µM, stronger effect = higher value
# Procedure, shortened: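 System: modified S. cerevisiae. Buffer or medium: CSMM-D glucose medium. Incubation: 4 h pre-growth plus 48 h compound exposure, 30 °C. Detection: absorbance (optical density) measured at 615 nm.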
# [3] = viability gain of MRP-1-high H69AR cells under doxorubicin, pilot screen, MRP-1 activator project, CellTiter-Glo, duplicate (AID 807;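 active means viability increase at or above a cutoff of the median across tested compounds plus 3 SD, cut at about 8.5% in these data, passing the limit was not always enough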;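 further: compound pretreatment 18-22 h then 72 h combined with doxorubicin; 0% = doxorubicin alone and 100% = vehicle without doxorubicin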); details: H69AR viability with doxorubicin, CellTiter-Glo luminescence; at 10 µM; stronger effect = higher value
# [4] = growth suppression of beta-catenin knockout HCT116, pilot screen, human colon tumor cells (AID 823;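 active means cell viability at or below a set limit in both duplicate runs, the limit being the all-compound median minus 4 SD, cut at about 23% in these data, passing the limit was not always enough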;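 further: 0% = wells killed by 20 µM Hyamine and 100% = untreated DMSO cell wells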); details: CellTiter-Glo, 60 h, at 10 µM, stronger effect = lower value
# [5] = growth suppression of PTEN-deleted HCT116, pilot screen, cell-based, HCT116 clonal line, CellTiter-Glo (AID 824;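 active means viability at or below 27.92% in each of two runs, the all-compound median minus 4 SD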;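 further: 0% = 20 µM Hyamine control and 100% = vehicle cell control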); details: 60 h, at 10 µM, stronger effect = lower value
# [6] = inhibitors of the yeast RAM network, pilot screen, dse1pr::URA3 reporter, 5-FOA selection (AID 869;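 active means inhibition over a set limit, the all-compound mean plus 3 SD, in both replicate runs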;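 further: 0% = DMSO wells with no growth and 100% = 10 µM 1-NA-PP1 with full growth; RAM network block rescues cells from 5-FOA so hits raise OD615 growth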); details: S. cerevisiae dse1pr::URA3 5-FOA growth, OD615, 2 d; at 10 µM; stronger effect = higher value; strain carries analog-sensitive mutant Cbk1 kinase
# [7] = RAM signaling pathway blockade in yeast – S. cerevisiae, Pdr1DBD-CYC8 efflux-inhibited sensitized strain, primary screen (AID 1298;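 active means RAM network inhibition above 8.4% in each of two replicates, 3 SD over the compound average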;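 further: 0% = DMSO untreated cells without growth and 100% = 10 µM 1-NA-PP1 full growth; higher means more yeast growth rescued from 5-FOA killing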); details: S. cerevisiae cbk1-as DSE1-URA3 strain, 5-FOA growth OD615, 2 d; at 50 µM; stronger effect = higher value
SMILES,growth inhibition [1] [%],growth inhibition [2] [%],viability increase [3] [%],viability [4],viability [5],inhibition [6] [%],RAM network inhibition [7] [%]
CC(C)C(=O)Nc1c(C(=O)c2ccc(F)cc2)oc2ccccc12,-8.13,-2.55,0.04,105%,91.2%,1.55,1.81
Cc1cc(C)n(-c2nc3ccccc3nc2N2CCOCC2)n1,-12.6,7.74,-1.22,98%,98.3%,2.33,2.25
Cc1ccc2oc(=O)c3cnn(CC(=O)NCCN(C)C)c3c2c1,-13,-11.6,0.12,101%,97.7%,0.365,0.55
COc1ccc(N(CC(=O)NCc2cccs2)S(=O)(=O)c2cccnc2)cc1,5.41,4.48,-0.05,107%,106%,0.045,7.1
CC1(C)CC(=O)N(CC(=O)N2CCN(c3ncccn3)CC2)c2ccccc2S1(=O)=O,-6.82,-9.5,0.27,102%,91.8%,0.48,-0.32
COc1ccc(N2C(=O)C3CCCN3C2c2cccc(OC)c2)cc1 (stereo unspecified),2.15,-0.935,-1.99,98.9%,104%,1.75,-1.67
COc1ccc(CCN=C2SCC(=O)N2C)cc1OC,3.32,1.86,-0.79,102%,97%,2.14,6.13
CCc1ccccc1N1CSC2=C(C#N)C(c3ccccc3F)CC(=O)N2C1 (stereo unspecified),-2.74,35.3,-7.03,78.8%,76.5%,0.905,4.09
Cc1ccc(NC(=O)c2cnc3scc(C)n3c2=O)c(C)c1,-4.27,-12.6,-3.97,106%,96.5%,-0.14,1.14
CCN1CCN(Cc2ccc(NC(=O)Nc3ccc(OC)cc3)cc2)CC1,5.68,1.98,0.19,104%,108%,2.09,1.09
CCOC(=O)C1CCN(C(=O)c2ccc(Cl)c(NC3=NC4CS(=O)(=O)CC4S3)c2)CC1 (stereo unspecified),-13.6,-14.5,-0.09,107%,89.4%,1.65,-0.37
CSC1=NCCN1C(=O)c1ccco1,1.44,-4.79,0.04,103%,98.3%,0.865,3.19
CC(=O)Nc1ccc(NC(=O)CCC(=O)NCCO)cc1,-10.7,-16.7,-0.28,90.8%,92.8%,0.825,5.19
Cc1ccc(C(=O)NCc2ccc(Cl)c(Cl)c2)o1,-3.73,4.06,0.03,98%,98.5%,0.67,1.28
CC(=O)c1cccc(NC(=O)N2CCCC2C(=O)NCc2ccccc2)c1 (stereo unspecified),-6.55,-11.5,-1.13,104%,100%,0.87,1.46
Nc1ccc(SC(F)(F)F)cc1C(=O)c1ccccc1,-6.7,-13.2,-0.99,74%,70.4%,-2.23,3.77
O=S(=O)(c1ccc(N2CC=C(c3ccccc3)CC2)nc1)N1CCCC1,-6.39,-12.5,-7,4.45% (active),3.3% (active),2.18,2.69
Cc1cccc(C2Nc3ccccc3C(=O)N2CCc2ccccc2)n1 (stereo unspecified),-10.1,-2.82,-2.91,78.3%,73.5%,2.09,7.42
